Results from ChEMBL document CHEMBL1143007, “Synthesis and evaluation of 4/5-hydroxy-2,3-diaryl(substituted)-cyclopent-2-en-1-ones as cis-restricted analogues of combretastatin A-4 as novel anticancer agents” (J Med Chem, 2007).
≈ marks a conversion by molar mass, not a printed value.

Assays:
HT-29 = test: Cytotoxicity against human HT29 cells after 72 hrs by MTT assay; type: cell-based
Outline: (§1)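 MTT assay. Cells seeded at 5000-10 000 per well and incubated at 37 °C in CO₂ with compound at 1-100 µg/mL in triplicate wells for 72 h, then MTT added. Absorbance read at 540 nm; % cytotoxicity = 100 × (1 − treated/control). IC50 obtained by nonlinear regression; NA means IC50 above 100 µg/mL.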

DU-145 = test: Cytotoxicity against human DU145 cells after 72 hrs by MTT assay; type: cell-based; outline: as §1
KB = test: Cytotoxicity against human KB cells after 72 hrs by MTT assay; type: cell-based; outline: as §1
L132 = test: Cytotoxicity against human L132 cells after 72 hrs by MTT assay; type: cell-based; outline: as §1
MIA PaCa-2 = test: Cytotoxicity against human MiaPaCa2 cells after 72 hrs by MTT assay; type: cell-based; outline: as §1
[1] = Cytotoxicity against human Hep2 cells after 72 hrs by MTT assay; type: cell-based, HEp-2; outline: as §1
[2] = Cytotoxicity against human PA1 cells after 72 hrs by MTT assay; type: cell-based, PA-1; outline: as §1
[3] = Cytotoxicity against human ECV304 cells after 72 hrs by MTT assay; type: cell-based, ECV-304; outline: as §1
HEK293 = test: Cytotoxicity against human HEK293 cells after 72 hrs by MTT assay; type: cell-based; outline: as §1
[4] = Homo sapiens, HT-29, 72 h, read-out: IC50
[5] = Homo sapiens, DU-145, 72 h, read-out: IC50
[6] = Homo sapiens, KB, 72 h, read-out: IC50
[7] = Homo sapiens, L132, 72 h, read-out: IC50
[8] = Homo sapiens, MIA PaCa-2, 72 h, read-out: IC50
[9] = Homo sapiens, HEp-2, 72 h, read-out: IC50
[10] = Homo sapiens, PA-1, 72 h, read-out: IC50
[11] = Homo sapiens, ECV-304, 72 h, read-out: IC50
[12] = Homo sapiens, HEK293, 72 h, read-out: IC50

Row | SMILES | IC50 (HT-29; [4]) [µg/mL] | IC50 (DU-145; [5]) [µg/mL] | IC50 (KB; [6]) [µg/mL] | IC50 (L132; [7]) [µg/mL] | IC50 (MIA PaCa-2; [8]) [µg/mL] | IC50 [1, 9] [µg/mL] | IC50 [2, 10] [µg/mL] | IC50 [3, 11] [µg/mL] | IC50 (HEK293; [12]) [µg/mL] | IC50 (HT-29; ht-29) [µg/mL] | IC50 (DU-145; du-145) [µg/mL] | IC50 (KB; kb) [µg/mL] | IC50 (L132; l132) [µg/mL] | IC50 (MIA PaCa-2; mia paca-2) [µg/mL] | IC50 ([1]; hep-2) [µg/mL] | IC50 ([2]; pa-1) [µg/mL] | IC50 ([3]; ecv-304) [µg/mL] | IC50 (HEK293; hek293) [µg/mL]
1 | COc1ccc(C2=C(c3cc(OC)c(OC)c(OC)c3)C(=O)C(O)C2)cc1NC(=O)c1ccccc1 (stereo not given) | > 100 | > 100 | > 100 | > 100 | > 100 | > 100 | > 100 | > 100 | > 100 | – | – | – | – | – | – | – | – | –
2 | O/N=C1/CC(O)C(c2ccccc2)=C1c1ccccc1 (stereo not given) | > 100 | > 100 | > 100 | > 100 | > 100 | > 100 | > 100 | > 100 | > 100 | – | – | – | – | – | – | – | – | –
3 | COc1ccc(C2=C(c3cc(OC)c(OC)c(OC)c3)/C(=N\O)C(OC(C)=O)C2)cc1Cl (stereo not given) | < 1 | 17 (≈ 36.8 µM) | 50 (≈ 108 µM) | < 1 | 10 (≈ 21.6 µM) | < 1 | 37.5 (≈ 81.2 µM) | 8 (≈ 17.3 µM) | 32 (≈ 69.3 µM) | – | – | – | – | – | – | – | – | –
4 | COc1ccc(C2=C(c3cc(OC)c(OC)c(OC)c3)C(=O)C(OC(C)=O)C2)cc1O (stereo not given) | < 1 | > 100 | 35 (≈ 81.7 µM) | 6 (≈ 14 µM) | 18.5 (≈ 43.2 µM) | > 100 | 6 (≈ 14 µM) | > 100 | 92 (≈ 215 µM) | – | – | – | – | – | – | – | – | –
5 | COc1cc(C2=C(c3ccc(OCC(=O)[O-])cc3)C(O)CC2=O)cc(OC)c1OC.[Na+] (stereo not given) | – | > 100 | > 100 | – | > 100 | > 100 | – | – | > 100 | – | – | – | – | – | – | – | – | –
6 | COc1ccc(C2=C(c3cc(OC)c(OC)c(OC)c3)CC(O)C2=O)cc1[N+](=O)[O-] (stereo not given) | > 100 | > 100 | > 100 | > 100 | > 100 | > 100 | > 100 | > 100 | > 100 | – | – | – | – | – | – | – | – | –
7 | CC(=O)OC1C/C(=N/O)C(c2ccccc2)=C1c1ccccc1 (stereo not given) | > 100 | > 100 | 9 (≈ 29.3 µM) | > 100 | 4.5 (≈ 14.6 µM) | > 100 | > 100 | > 100 | 92.3 (≈ 300 µM) | – | – | – | – | – | – | – | – | –
8 | COc1ccc(C2=C(c3cc(OC)c(OC)c(OC)c3)C(=O)CC2O[Si](C)(C)C(C)(C)C)cc1OC (stereo not given) | > 100 | > 100 | > 100 | > 100 | > 100 | > 100 | > 100 | > 100 | > 100 | – | – | – | – | – | – | – | – | –
9 | COc1ccc(OC)c(C2=C(c3cc(OC)c(OC)c(OC)c3)C(=O)CC2O[Si](C)(C)C(C)(C)C)c1 (stereo not given) | 5 (≈ 9.71 µM) | 100 (≈ 194 µM) | 10 (≈ 19.4 µM) | 100 (≈ 194 µM) | > 100 | 19 (≈ 36.9 µM) | 17 (≈ 33 µM) | 6.5 (≈ 12.6 µM) | 9.5 (≈ 18.5 µM) | – | – | – | – | – | – | – | – | –
10 | COc1ccc(C2=C(c3cc(OC)c(OC)c(OC)c3)/C(=N\O)CC2OC(C)=O)cc1 (stereo in doubt; 22) | – | – | – | – | – | – | – | – | – | 1.5 (≈ 3.51 µM) | 20 (≈ 46.8 µM) | 5 (≈ 11.7 µM) | 20 (≈ 46.8 µM) | 1 (≈ 2.34 µM) | 3 (≈ 7.02 µM) | 20 (≈ 46.8 µM) | 4 (≈ 9.36 µM) | 32 (≈ 74.9 µM)
11 | COc1cc(C2=C(c3ccccc3)C(O[Si](C)(C)C(C)(C)C)CC2=O)cc(OC)c1OC (stereo not given) | > 100 | > 100 | > 100 | > 100 | > 100 | > 100 | > 100 | > 100 | > 100 | – | – | – | – | – | – | – | – | –
12 | COc1ccc(C2=C(c3cc(OC)c(OC)c(OC)c3)C(=O)C(O)C2)cc1OC(C)C (stereo not given) | > 100 | > 100 | > 100 | > 100 | > 100 | > 100 | > 100 | > 100 | > 100 | – | – | – | – | – | – | – | – | –
13 | COc1ccc(C2=C(c3cc(OC)c(OC)c(OC)c3)/C(=N\O)CC2O)cc1O (stereo not given) | 9 (≈ 22.4 µM) | 23 (≈ 57.3 µM) | 10 (≈ 24.9 µM) | 8 (≈ 19.9 µM) | > 100 | < 1 | 3.7 (≈ 9.22 µM) | > 100 | > 100 | – | – | – | – | – | – | – | – | –
14 | COc1ccc(C2=C(c3cc(OC)c(OC)c(OC)c3)/C(=N\O)C(O)C2)cc1Cl (stereo not given) | < 1 | 16 (≈ 38.1 µM) | 9.8 (≈ 23.3 µM) | < 1 | 33 (≈ 78.6 µM) | < 1 | > 100 | 18.5 (≈ 44.1 µM) | 50 (≈ 119 µM) | – | – | – | – | – | – | – | – | –
15 | COc1ccc(C2=C(c3cc(OC)c(OC)c(OC)c3)C(=O)C(OC(C)=O)C2)cc1 (stereo not given) | < 1 | > 100 | 72 (≈ 175 µM) | > 100 | < 1 | 18 (≈ 43.6 µM) | < 1 | 18 (≈ 43.6 µM) | – | – | – | – | – | – | – | – | – | –
